pIC50: −log10 of the molar value.
Columns and labels:
[1] = target: 72 kDa type IV collagenase (Homo sapiens, UniProt P08253); experiment: (§1) Inhibition of recombinant human MMP2 catalytic domain (Tyr110 to Asp452 residues) expressed in yeast cells using Mca-Pro-Leu-Gly-Leu-Dpa-Ala-Arg-NH2/TQ3-GABA-Pro-Cha-Abu-Smc-His-Ala-Dab(6'-TAMRA)-Ala-Lys-NH2 as fluorogenic substrate preincubated for 15 mins followed by substrate addition measured after 2 to 4 hrs by fluorometric analysis; assay type: biochemical
Chain of 72 kDa type IV collagenase (P08253 whole entry, the tested form may be a part): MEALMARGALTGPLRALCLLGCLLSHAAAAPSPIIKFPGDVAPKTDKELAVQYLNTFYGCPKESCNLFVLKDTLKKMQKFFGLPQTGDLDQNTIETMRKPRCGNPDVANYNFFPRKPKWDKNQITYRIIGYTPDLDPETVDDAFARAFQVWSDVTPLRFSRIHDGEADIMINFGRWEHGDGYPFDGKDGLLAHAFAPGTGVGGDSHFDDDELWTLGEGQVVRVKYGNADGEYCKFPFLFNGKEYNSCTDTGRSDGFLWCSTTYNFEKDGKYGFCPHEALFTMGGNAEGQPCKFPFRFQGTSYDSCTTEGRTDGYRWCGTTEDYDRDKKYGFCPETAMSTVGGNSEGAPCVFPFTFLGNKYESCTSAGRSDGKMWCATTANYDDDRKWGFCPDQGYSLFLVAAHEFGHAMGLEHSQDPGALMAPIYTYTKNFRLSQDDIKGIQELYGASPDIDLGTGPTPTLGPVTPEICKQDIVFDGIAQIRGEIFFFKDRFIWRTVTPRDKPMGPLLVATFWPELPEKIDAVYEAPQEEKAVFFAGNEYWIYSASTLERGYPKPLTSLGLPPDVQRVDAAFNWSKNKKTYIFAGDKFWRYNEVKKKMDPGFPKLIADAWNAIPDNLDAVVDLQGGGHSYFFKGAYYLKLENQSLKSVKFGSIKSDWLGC
Summary of the method: (§2)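 Commercial catalytic domain in Tris·HCl 50 mM pH 7.5, NaCl 150 mM, CaCl₂ 1 mM, ZnCl₂ 1 µM, 0.05% Brij-35, 1% DMSO. Inhibitor was tested at six concentrations (1 nM–100 µM), diluted from 10 mM DMSO stocks, and pre-incubated with enzyme for 15 min at room temperature. OmniMMP substrate (2.5 µM final) or OmniMMP RED substrate (1 µM final) was then added and incubated 2–4 h at 37°C. Fluorescence read at ex 340/em 405 or ex 545/em 572. Percent inhibition calculated versus no-inhibitor wells. Run in triplicate; IC50 given as mean ± SEM of ≥2 independent experiments.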

[2] = target: Collagenase 3 (Homo sapiens, UniProt P45452); experiment: as §1, with “MMP13” for “MMP2”, “(Tyr104” for “(Tyr110”, “Asn274” for “Asp452”, “Escherichia coli” for “yeast”, “assay” for “analysis”
[3] = target: Neutrophil collagenase (Homo sapiens, UniProt P22894); experiment: as §1, with “MMP8” for “MMP2”, “(Phe99” for “(Tyr110”, “Gln269” for “Asp452”, “Escherichia coli” for “yeast”, “assay” for “analysis”; summary of the method: as §2
Chain of Neutrophil collagenase (P22894 whole entry): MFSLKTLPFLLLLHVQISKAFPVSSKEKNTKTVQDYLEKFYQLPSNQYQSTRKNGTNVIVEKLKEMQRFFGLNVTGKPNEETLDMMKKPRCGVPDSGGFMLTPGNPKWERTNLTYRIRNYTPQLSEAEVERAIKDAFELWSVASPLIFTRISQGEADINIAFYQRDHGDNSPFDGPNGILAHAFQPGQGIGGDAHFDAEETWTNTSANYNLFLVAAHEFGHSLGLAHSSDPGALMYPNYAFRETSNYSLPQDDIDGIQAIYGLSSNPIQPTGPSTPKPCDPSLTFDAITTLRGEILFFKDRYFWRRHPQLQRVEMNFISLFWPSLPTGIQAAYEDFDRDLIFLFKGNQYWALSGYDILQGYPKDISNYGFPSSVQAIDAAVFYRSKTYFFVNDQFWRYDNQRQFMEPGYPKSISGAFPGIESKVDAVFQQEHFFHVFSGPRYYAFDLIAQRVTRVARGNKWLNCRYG

[4] = target: Matrix metalloproteinase-9 (Homo sapiens, UniProt P14780); experiment: as §1, with “MMP9” for “MMP2”, “(Phe107” for “(Tyr110”, “Pro449” for “Asp452”, “Escherichia coli” for “yeast”, “assay” for “analysis”; summary of the method: as §2
Chain of Matrix metalloproteinase-9 (P14780 whole entry): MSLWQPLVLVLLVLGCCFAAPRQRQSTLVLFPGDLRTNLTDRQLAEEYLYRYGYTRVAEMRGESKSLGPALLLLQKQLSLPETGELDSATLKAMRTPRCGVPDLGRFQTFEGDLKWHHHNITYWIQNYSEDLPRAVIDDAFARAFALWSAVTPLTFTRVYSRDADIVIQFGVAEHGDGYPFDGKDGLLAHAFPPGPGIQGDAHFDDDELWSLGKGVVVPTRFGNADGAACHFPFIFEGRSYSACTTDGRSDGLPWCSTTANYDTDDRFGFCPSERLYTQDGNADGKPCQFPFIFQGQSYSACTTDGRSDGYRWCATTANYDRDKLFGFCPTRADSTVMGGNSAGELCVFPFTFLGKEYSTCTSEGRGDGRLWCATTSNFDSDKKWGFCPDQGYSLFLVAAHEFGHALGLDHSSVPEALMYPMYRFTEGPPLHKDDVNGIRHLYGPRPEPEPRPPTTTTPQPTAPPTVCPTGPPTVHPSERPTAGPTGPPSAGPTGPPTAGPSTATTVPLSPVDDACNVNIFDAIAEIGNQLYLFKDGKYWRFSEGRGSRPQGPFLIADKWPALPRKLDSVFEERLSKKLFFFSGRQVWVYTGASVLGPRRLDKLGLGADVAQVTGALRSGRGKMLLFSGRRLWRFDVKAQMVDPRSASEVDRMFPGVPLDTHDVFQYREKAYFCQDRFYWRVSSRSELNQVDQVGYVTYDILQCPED

SMILES	pIC50 [1]	pIC50 [2]	pIC50 [3]	pIC50 [4]
O=S(=O)(Nc1cccc(-c2nc3ccccc3[nH]2)c1)c1ccccc1	4.18	4.03	4.36	4.44
O=C(Nc1nc2ccc(Cl)cc2s1)c1ccc([N+](=O)[O-])cc1	< 4.00	4.70	< 4.00	< 4.00
Cc1cccc2nc(-c3cccc(NC(=O)CCc4ccccc4)c3)[nH]c12	4.19	< 4.00	4.54	4.22
O=C(CCCc1ccccc1)Nc1ccc(-c2nc3ccccc3[nH]2)cc1	4.02	4.30	< 4.00	< 4.00
COc1ccc(/C=C/C(=O)Nc2cccc(-c3nc4ccccc4[nH]3)c2)cc1	4.32	4.28	< 4.00	< 4.00
Nc1ccc(-c2nc3ccccc3s2)cc1	< 4.00	< 4.00	4.06	4.10
O=C(CCCc1ccccc1)Nc1cccc(-c2nc3ccccc3[nH]2)c1	4.33	4.09	4.46	4.37
O=C(O)c1ccc(-c2nc3ccc(Br)cc3[nH]2)cc1	4.50	4.37	4.46	4.57
O=C(Nc1nc2ccccc2s1)c1ccc([N+](=O)[O-])cc1	< 4.00	< 4.00	< 4.00	< 4.00
O=[N+]([O-])c1cccc(-c2nc3ccc(Br)cc3[nH]2)c1	< 4.00	4.33	< 4.00	< 4.00
O=C(CCCc1ccccc1)Nc1ccc(-c2nc3ccc(Br)cc3[nH]2)cc1	4.51	4.65	4.17	4.24
O=[N+]([O-])c1ccc(-c2nc3ccccc3[nH]2)o1	4.51	4.48	4.57	4.49
Brc1ccc2nc(-c3ccccc3)[nH]c2c1	< 4.00	< 4.00	< 4.00	< 4.00
Cc1cccc2nc(-c3cccc(NC(=O)CCCc4ccccc4)c3)[nH]c12	4.22	4.04	4.39	4.41
O=C(CCc1ccccc1)Nc1cccc(-c2nc3ccccc3[nH]2)c1	4.06	< 4.00	4.38	4.17
O=[N+]([O-])c1ccc(-c2nc3cc([N+](=O)[O-])ccc3[nH]2)cc1	5.38	4.92	4.60	4.63
Cc1ccc2nc(-c3cccc(NC(=O)CCc4ccccc4)c3)[nH]c2c1	4.51	< 4.00	4.49	4.58
Cc1ccc2nc(-c3cccc(C(=O)NCCc4ccccc4)c3)[nH]c2c1	4.35	< 4.00	4.40	4.42
Cc1ccc2nc(-c3cccc(NC(=O)CN(C)Cc4ccccn4)c3)[nH]c2c1	4.14	4.03	< 4.00	< 4.00
O=[N+]([O-])c1ccc(-c2nc3ccccc3[nH]2)cc1	4.09	< 4.00	4.19	4.25

Further compounds by rising pIC50 [1], results first:

pIC50 [1]	pIC50 [2]	pIC50 [3]	pIC50 [4]	SMILES
4.60	4.75	4.11	4.22	Cc1ccc2nc(-c3ccc(NC(=O)CCc4ccccc4)cc3)[nH]c2c1
4.72	4.82	4.19	4.54	O=C(CCc1ccccc1)Nc1ccc(-c2nc3ccccc3[nH]2)cc1
4.79	4.68	4.42	4.38	O=C(Nc1ccc(-c2nc3ccccc3s2)cc1)c1ccccc1
4.80	4.14	4.90	4.84	O=C(CCc1ccccc1)Nc1cccc(-c2nc3ccc(Br)cc3[nH]2)c1
4.80	4.96	4.83	4.70	Cc1ccc2oc(-c3ccc(NC(=O)c4ccc([N+](=O)[O-])cc4)cc3)nc2c1
4.85	4.81	4.57	4.44	Cc1ccc2nc(-c3cccc([N+](=O)[O-])c3)[nH]c2c1
4.92	4.46	4.34	4.24	O=C(Nc1cccc(-c2nc3ccccc3[nH]2)c1)c1ccccc1
5.00	4.68	4.59	4.66	Nc1ccc(-c2nc3ccc(Br)cc3[nH]2)cc1
5.01	5.06	4.79	4.83	Cc1ccc2oc(-c3ccc([N+](=O)[O-])cc3)nc2c1
5.03	4.96	4.26	4.39	O=C(Nc1ccc(-c2nc3ccccc3[nH]2)cc1)c1ccc(Br)cc1
5.05	4.72	4.58	4.68	COC(=O)c1ccc(-c2nc3ccc(Br)cc3[nH]2)cc1
5.05	5.03	4.54	4.74	Cc1ccc2nc(-c3ccc([N+](=O)[O-])cc3)oc2c1
5.06	4.98	5.00	5.00	O=[N+]([O-])c1ccc(-c2nc3ccc(Br)cc3[nH]2)cc1
5.07	5.19	4.34	4.55	Cc1ccc2nc(-c3ccc(NC(=O)c4ccccc4)cc3)[nH]c2c1
5.15	5.19	5.10	4.94	O=C(CCc1ccccc1)Nc1ccc(-c2nc3ccc(Br)cc3[nH]2)cc1
5.19	5.12	4.55	4.80	O=C(Nc1ccc(-c2nc3ccccc3[nH]2)cc1)c1ccccc1
5.19	5.21	4.64	4.66	Cc1ccc2nc(-c3ccc([N+](=O)[O-])cc3)[nH]c2c1
5.19	5.12	4.98	4.94	O=[N+]([O-])c1ccc(-c2nc3ccccc3s2)cc1
5.19	5.41	4.30	4.49	O=C(Nc1ccc(-c2nc3ccc(Br)cc3[nH]2)cc1)c1ccccc1
5.24	5.14	4.34	4.44	O=[N+]([O-])c1ccc(-c2nc3ccccc3o2)cc1
5.41	5.66	4.68	4.84	Cc1ccc2nc(-c3ccc(NC(=O)c4cccc([N+](=O)[O-])c4)cc3)[nH]c2c1
5.48	5.74	4.59	4.97	Cc1ccc2nc(-c3ccc(NC(=O)c4ccc([N+](=O)[O-])cc4)cc3)[nH]c2c1
5.51	5.41	5.10	5.19	O=C(Nc1ccc(-c2nc3ccc(Br)cc3[nH]2)cc1)c1ccc([N+](=O)[O-])cc1

From ChEMBL document CHEMBL4616594, “Virtual screening identification and chemical optimization of substituted 2-arylbenzimidazoles as new non-zinc-binding MMP-2 inhibitors” (Bioorg Med Chem, 2020)
